In publication PMC3932990 (Journal of medicinal chemistry, 2013):

Columns and labels:
[1] = target: T1, RPA70N (Homo sapiens, UniProt P27694); assay: NMR-based titration, binding to RPA70N; settings: linked compound vs fragments
[2] = target: T1, RPA70N; assay: ATRIP-based FPA competition assay; assay type: binding; settings: from FPA-derived Kd
In short: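 Competitive fluorescence polarization anisotropy. Buffer: 50 mM HEPES, 75 mM NaCl, 5 mM DTT, pH 7.5, 5% DMSO. Test compound run as 10-point 3-fold series, 500–0.025 µM final. 4-parameter logistic IC50 converted to Kd.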

Row | increase in affinity with respect to the starting fragments [1] [fold] | ligand efficiency (LE) [2] | Structure (SMILES)
1 | > 20 |  | Cc1cccc(-n2nc(C(=O)O)cc2-c2ccc(OCc3ccc(-c4ccc(C(=O)O)o4)cc3)cc2)c1 [compound 7, 5-(4-((4-(5-Carboxyfuran-2-yl)benzyl)oxy)phenyl)-1-(m-tolyl)-1H-pyrazole-3-carboxylic acid]
2 |  | 0.23 | O=C(O)c1cc(-c2ccc(CNC(=S)c3ccc(-c4ccc(C(=O)O)o4)cc3Cl)cc2)n(-c2ccc(Cl)c(Cl)c2)n1 [compound 8, 5-(4-((4-(5-Carboxyfuran-2-yl)-2-chlorophenylthioamido)methyl)phenyl)-1-(3,4-dichlorophenyl)-1H-pyrazole-3-carboxylic acid]
3 |  | 0.18 | O=C(O)c1cc(-c2ccc(CNC(=O)c3ccc(-c4ccc(C(=O)O)o4)cc3Cl)cc2)n(-c2ccc(Cl)c(Cl)c2)n1 [compound 22, 5-(4-((4-(5-Carboxyfuran-2-yl)-2-chlorobenzamido)methyl)phenyl)-1-(3,4-dichlorophenyl)-1H-pyrazole-3-carboxylic acid]
